Calls of active or inactive are those of the source. No cut-off for these calls is given here.
Tests used:
Mus musculus [1] = test: Antiparkinsonian effect against MPTP-induced hypokinesia in C57/BL6 mouse assessed as time of locomotory activity at 20 mg/kg, po administered 15 mins after 30 mg/kg, ip MPTP challenge measured after 1.5 hrs of compound administration for 2 mins (reference value: 58.3 +/- 3.9 sec); type: functional, C57Bl/6
Outline: (§1)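 Male C57BL/6 mice (25–30 g) were given MPTP 0.17 mmol/kg (30 mg/kg) ip and, 15 min later, test agent 0.12 mmol/kg (20 mg/kg) po. Controls received saline. An open-field test (Tru Scan) was run 1.5 h after MPTP for 2 min, recording acts, locomotion time, distance, speed, upright postures and explored holes.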

Mus musculus [2] = test: Antiparkinsonian effect against MPTP-induced hypokinesia in C57/BL6 mouse assessed as number of upright postures at 20 mg/kg, po administered 15 mins after 30 mg/kg, ip MPTP challenge measured after 1.5 hrs of compound administration for 2 mins (reference value: 6.5 +/- 1.3 upright postures); type: functional, C57Bl/6; outline: as §1
Mus musculus [3] = test: Antiparkinsonian effect against MPTP-induced hypokinesia in C57/BL6 mouse assessed as number of holes explored at 20 mg/kg, po administered 15 mins after 30 mg/kg, ip MPTP challenge measured after 1.5 hrs of compound administration for 2 mins (reference value: 15.6 +/- 3.3 holes explored); type: functional, C57Bl/6; outline: as §1
Mus musculus [4] = test: Antiparkinsonian effect against MPTP-induced hypokinesia in C57/BL6 mouse assessed as movement speed at 20 mg/kg, po administered 15 mins after 30 mg/kg, ip MPTP challenge measured after 1.5 hrs of compound administration for 2 mins (reference value: 2.3 +/- 0.2 cm/s); type: functional, C57Bl/6; outline: as §1
Mus musculus [5] = test: Antiparkinsonian effect against MPTP-induced hypokinesia in C57/BL6 mouse assessed as number of locomotory acts at 20 mg/kg, po administered 15 mins after 30 mg/kg, ip MPTP challenge measured after 1.5 hrs of compound administration for 2 mins (reference value: 84.1 +/- 1.9 locomotor acts); type: functional, C57Bl/6; outline: as §1
Mus musculus [6] = test: Antiparkinsonian effect against MPTP-induced hypokinesia in C57/BL6 mouse assessed as movement distance at 20 mg/kg, po administered 15 mins after 30 mg/kg, ip MPTP challenge […] for 2 mins (reference value: 276.8 +/- 27.8 cm); type: functional, C57Bl/6
Rattus norvegicus [7] = test: Antiparkinsonian effect against MPTP-induced hypokinesia in Wistar rat assessed as movement distance at 20 mg/kg, po administered 30 days post ip MPTP challenge measured on 30th day 2 hrs post compound administration for 2 mins (reference value: 367 +/- 21.2 cm)
Rattus norvegicus [8] = test: Antiparkinsonian effect against MPTP-induced hypokinesia in Wistar rat assessed as movement speed at 20 mg/kg, po administered 30 days post ip MPTP challenge measured on 30th day 2 hrs post compound administration for 2 mins (reference value: 3.0 +/- 0.2 cm/s)
Mus musculus [9] = test: Antiparkinsonian effect against MPTP-induced hypokinesia in C57/BL6 mouse assessed as movement speed at 20 mg/kg, po administered 24 hrs after 4 X 20 mg/kg, ip MPTP challenge measured after 2 hrs of compound administration for 2 mins (reference value: 4.6 +/- 0.2 cm/s); type: functional, C57Bl/6
Rattus norvegicus [10] = test: Antiparkinsonian effect against MPTP-induced hypokinesia in Wistar rat assessed as number of locomotory acts at 20 mg/kg, po administered 30 days post 20 mg/kg, ip MPTP challenge measured on 30th day 2 hrs post compound administration for 2 mins (reference value: 80.3 +/- 2.5 locomotor acts); type: functional
Mus musculus [11] = test: Antiparkinsonian effect against MPTP-induced hypokinesia in C57/BL6 mouse assessed as time of locomotory activity at 20 mg/kg, po administered 24 hrs after 4 X 20 mg/kg, ip MPTP challenge measured after 2 hrs of compound administration for 2 mins (reference value: 90.0 +/- 1.4 sec); type: functional, C57Bl/6
Rattus norvegicus [12] = test: Antiparkinsonian effect against MPTP-induced hypokinesia in Wistar rat assessed as number of holes explored at 20 mg/kg, po administered 30 days post ip MPTP challenge measured on 30th day 2 hrs post compound administration for 2 mins (reference value: 4.6 +/- 0.9 holes explored)
Mus musculus [13] = test: Antiparkinsonian effect against MPTP-induced hypokinesia in C57/BL6 mouse assessed as number of upright postures at 20 mg/kg, po administered 24 hrs after 4 X 20 mg/kg, ip MPTP challenge measured after 2 hrs of compound administration for 2 mins (reference value: 24.9 +/- 3.3 upright postures); type: functional, C57Bl/6
Rattus norvegicus [14] = test: Antiparkinsonian effect against MPTP-induced hypokinesia in Wistar rat assessed as time of locomotory activity at 20 mg/kg, po administered 30 days post 40 mg/kg, ip MPTP challenge measured on 30th day 2 hrs post compound administration for 2 mins (reference value: 69.7 +/- 2.1 sec)
Mus musculus [15] = test: Antiparkinsonian effect against MPTP-induced hypokinesia in C57/BL6 mouse assessed as number of holes explored at 20 mg/kg, po administered 24 hrs after 4 X 20 mg/kg, ip MPTP challenge measured after 2 hrs of compound administration for 2 mins (reference value: 4.1 +/- 1.1 holes explored); type: functional, C57Bl/6
Rattus norvegicus [16] = test: Inhibition of haloperidol-induced catalepsy in Wistar rat at 20 mg/kg, po administered 10 mins before haloperidol challenge measured for 30 to 240 mins; type: functional, organism-based; parameters: dose 20 mg/kg
Outline: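 Male Wistar rats (six per group) were dosed po with 0.12 mmol/kg (20 mg/kg), and 10 min later received haloperidol 4.0 μmol/kg (1.5 mg/kg) ip in saline. Controls received haloperidol only. Immobility time on parallel bars was recorded at 30, 60, 120, 180 and 240 min at rt. Total catalepsy duration and % cataleptic animals were scored.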

Mus musculus [17] = test: Antiparkinsonian effect against MPTP-induced hypokinesia in C57/BL6 mouse assessed as movement distance at 20 mg/kg, po administered 24 hrs after 4 X 20 mg/kg, ip MPTP challenge measured after 2 hrs of compound administration for 2 mins (reference value: 556.7 +/- 19.6 cm); type: functional, C57Bl/6
Rattus norvegicus [18] = test: Antiparkinsonian effect against MPTP-induced hypokinesia in Wistar rat assessed as number of upright postures at 20 mg/kg, po administered 30 days post 40 mg/kg, ip MPTP challenge measured on 30th day 2 hrs post compound administration for 2 mins (reference value: 14.6 +/- 1.8 upright postures)
Mus musculus [19] = test: Antiparkinsonian effect against MPTP-induced hypokinesia in C57/BL6 mouse assessed as number of locomotory acts at 20 mg/kg, po administered 24 hrs after 4 X 20 mg/kg, ip MPTP challenge measured after 2 hrs of compound administration for 2 mins (reference value: 73.3 +/- 2.3 locomotor acts); type: functional, C57Bl/6
Rattus norvegicus [20] = test: Antiparkinsonian effect against MPTP-induced hypokinesia in Wistar rat assessed as movement distance at 10 mg/kg, po administered 30 days post 20 mg/kg, ip MPTP challenge measured on 30th day 2 hrs post compound administration for 2 mins (reference value: 367 +/- 21.2 cm); type: functional
Rattus norvegicus [21] = test: Antiparkinsonian effect against MPTP-induced hypokinesia in Wistar rat assessed as time of locomotory activity at 10 mg/kg, po administered 30 days post 20 mg/kg, ip MPTP challenge measured on 30th day 2 hrs post compound administration for 2 mins (reference value: 69.7 +/- 2.1s); type: functional
Rattus norvegicus [22] = test: Antiparkinsonian effect against MPTP-induced hypokinesia in Wistar rat assessed as number of holes explored at 10 mg/kg, po administered 30 days post 20 mg/kg, ip MPTP challenge measured on 30th day 2 hrs post compound administration for 2 mins (reference value: 4.6 +/- 0.9 holes explored); type: functional
Rattus norvegicus [23] = test: Antiparkinsonian effect against MPTP-induced hypokinesia in Wistar rat assessed as number of upright postures at 10 mg/kg, po administered 30 days post 20 mg/kg, ip MPTP challenge measured on 30th day 2 hrs post compound administration for 2 mins (reference value: 14.6 +/- 1.8 upright postures); type: functional
Rattus norvegicus [24] = test: Antiparkinsonian effect against MPTP-induced hypokinesia in Wistar rat assessed as number of locomotory acts at 10 mg/kg, po administered 30 days post 40 mg/kg, ip MPTP challenge measured on 30th day 2 hrs post compound administration for 2 mins (reference value: 80.3 +/- 2.5 locomotor acts)

Compound	Time (Mus musculus [1])	Activity (Mus musculus [2])	Activity (Mus musculus [3])	Activity (Mus musculus [4])	Activity (Mus musculus [5])	Movement distance (Mus musculus [6])	other results
C=C(C)[C@H]1CC=C(C)[C@H](O)[C@H]1O	34.9 s	2.5	4.4	1.1 cm/s	57.9	147.8 cm	
C=C(C)[C@H]1CC=C(C)[C@H](O)[C@@H]1O	55.6 s	3.1	14.4	1.2 cm/s	80.2	245.9 cm	
C=C(C)[C@@H]1CC=C(C)[C@@H](O)[C@@H]1O	64 s	3.2	13.1	2.7 cm/s	78.6	332.6 cm	Activity (Rattus norvegicus [7]): 305.6 cm; Activity (Rattus norvegicus [8]): 2.5 cm/s; Activity (Mus musculus [9]): 3.6 cm/s; Activity (Rattus norvegicus [10]): 81.9; Time (Mus musculus [11]): 74.8 s; Activity (Rattus norvegicus [12]): 4.3; Activity (Mus musculus [13]): 14.8; Time (Rattus norvegicus [14]): 62.6 s; Activity (Mus musculus [15]): 6.5; inhibition (Rattus norvegicus [16]): Active; Activity (Mus musculus [17]): 439.6 cm; Activity (Rattus norvegicus [18]): 10.7; Activity (Mus musculus [19]): 80.5
C=C(C)[C@@H]1CC=C(C)[C@H](O)[C@@H]1O	15 s	1.7	0.9	0.4 cm/s	28.5	55.9 cm	
N[C@@H](Cc1ccc(O)c(O)c1)C(=O)O [LEVODOPA]							Activity (Rattus norvegicus [20]): 316.8 cm; Time (Rattus norvegicus [21]): 65.1 s; Activity (Rattus norvegicus [22]): 4.6; Activity (Rattus norvegicus [23]): 9.6; Activity (Rattus norvegicus [24]): 86
C=C(C)[C@@H]1CC=C(C)[C@@H](O)[C@H]1O	45.5 s	4	3.5	1.7 cm/s	64.9	212.4 cm	
C=C(C)[C@H]1CC=C(C)[C@@H](O)[C@H]1O	56.6 s	7.9	8.1	2.1 cm/s	82.4	257.7 cm	
C=C(C)[C@H]1CC=C(C)[C@@H](O)[C@@H]1O	46.9 s	4.7	3.9	1.3 cm/s	65.5	158.8 cm	
C=C(C)[C@@H]1CC=C(C)[C@H](O)[C@H]1O	55.7 s	10.3	8.1	2.1 cm/s	77.4	253.3 cm	

Reference: ChEMBL document CHEMBL1800019, “Highly potent activity of (1R,2R,6S)-3-methyl-6-(prop-1-en-2-yl)cyclohex-3-ene-1,2-diol in animal models of Parkinson's disease” (2011)
